Measurements from ChEMBL document CHEMBL1124490, “Hybrid molecules: growth inhibition of Leishmania donovani promastigotes by thiosemicarbazones of 3-carboxy-beta-carbolines” (J Med Chem, 1989).

Legend:
Type in all cases: functional
Leishmania donovani [1] = assay: Percent inhibition on the biosynthesis of DNA of promastigotes of Leishmania donovani at 37 uM concentration
Outline: (§1)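 Promastigotes (5 x 10^6 cells/mL) were incubated with or without compound for 4 h, then pulsed for 1 h with a labelled precursor: [methyl-3H]thymidine 2.5 µCi/mL for DNA, [5-3H]uridine 2.5 µCi/mL for RNA, or [4,5-3H]leucine 5 µCi/mL for protein. Cells were washed in cold PBS and fractionated with TCA (cold-soluble pool, hot-soluble nucleic acid, insoluble protein). Protein was measured by Lowry.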

Leishmania donovani [2] = assay: Percent inhibition on the biosynthesis of RNA of promastigotes of Leishmania donovani at 3.7 uM concentration; outline: as §1
Leishmania donovani [3] = assay: Percent inhibition on the biosynthesis of RNA of promastigotes of Leishmania donovani at 37 uM concentration; outline: as §1
Leishmania donovani [4] = assay: Percent inhibition on the biosynthesis of proteins of promastigotes of Leishmania donovani at 3.7 uM concentration; outline: as §1
Leishmania donovani [5] = assay: Percent inhibition on the biosynthesis of proteins of promastigotes of Leishmania donovani at 37 uM concentration; outline: as §1
Leishmania donovani [6] = assay: Percent inhibition on the growth of the promastigotes of Leishmania donovani at 3.7 uM concentration
Leishmania donovani [7] = assay: Percent inhibition on the biosynthesis of DNA of promastigotes of Leishmania donovani at 3.7 uM concentration; outline: as §1
[8] = Concentration of compound provoking 50% inhibition on growth of Leishmania donovani promastigotes; settings: read-out: I50
Outline: (§2)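 L. donovani LRC L-52 promastigotes were grown at 26 °C in 45% DMEM plus 45% RPMI 1640 (25 mM HEPES, pH 7.4) with 10% heat-inactivated FCS and antibiotics. Compound was added one day after seeding. Cells were counted by hemacytometer 3 days later, in duplicate flasks at two dilutions each, against untreated cultures. IC50 is the mean of five independent experiments.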

Leishmania donovani [9] = assay: Concentration of compound provoking >99% irreversible after removal of drugs from culture medium inhibition on growth of Leishmania donovani promastigotes
Outline: (§3)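 Strain LRC L-52 promastigotes were exposed to compound for 3 days at 26 °C in DMEM/RPMI 1640 (HEPES, pH 7.4) with 10% heat-inactivated FCS. Cells were then centrifuged, washed free of drug and resuspended in fresh medium. They were counted by hemacytometer after 3 more days. The value is the concentration giving >99% irreversible growth inhibition.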

Leishmania donovani [10] = assay: Percent inhibition on the growth of the promastigotes of Leishmania donovani at 37 uM concentration
Leishmania donovani [11] = assay: Percent inhibition on the biosynthesis of DNA of promastigotes of Leishmania donovani at 5.25 uM concentration; outline: as §1
Leishmania donovani [12] = assay: Percent inhibition on the biosynthesis of RNA of promastigotes of Leishmania donovani at 17.5 uM concentration; outline: as §1
Leishmania donovani [13] = assay: Percent inhibition on the biosynthesis of RNA of promastigotes of Leishmania donovani at 3.5 uM concentration; outline: as §1
Leishmania donovani [14] = assay: Percent inhibition on the biosynthesis of RNA of promastigotes of Leishmania donovani at 5.25 uM concentration; outline: as §1
Leishmania donovani [15] = assay: Percent inhibition on the biosynthesis of proteins of promastigotes of Leishmania donovani at 17.5 uM concentration; outline: as §1
Leishmania donovani [16] = assay: Percent inhibition on the biosynthesis of proteins of promastigotes of Leishmania donovani at 3.5 uM concentration; outline: as §1
Leishmania donovani [17] = assay: Percent inhibition on the biosynthesis of proteins of promastigotes of Leishmania donovani at 5.25 uM concentration; outline: as §1
Leishmania donovani [18] = assay: Percent inhibition on the growth of the promastigotes of Leishmania donovani at 17.5 uM concentration
Leishmania donovani [19] = assay: Percent inhibition on the growth of the promastigotes of Leishmania donovani at 3.5 uM concentration
Leishmania donovani [20] = assay: Percent inhibition on the biosynthesis of DNA of promastigotes of Leishmania donovani at 3.5 uM concentration; outline: as §1
Leishmania donovani [21] = assay: Percent inhibition on the biosynthesis of DNA of promastigotes of Leishmania donovani at 17.5 uM concentration; outline: as §1
Leishmania donovani [22] = assay: Percent inhibition on the biosynthesis of DNA of promastigotes of Leishmania donovani at 53 uM concentration; outline: as §1
Leishmania donovani [23] = assay: Percent inhibition on the biosynthesis of RNA of promastigotes of Leishmania donovani at 26.6 uM concentration; outline: as §1
Leishmania donovani [24] = assay: Percent inhibition on the biosynthesis of RNA of promastigotes of Leishmania donovani at 53 uM concentration; outline: as §1
Leishmania donovani [25] = assay: Percent inhibition on the biosynthesis of proteins of promastigotes of Leishmania donovani at 26.6 uM concentration; outline: as §1
Leishmania donovani [26] = assay: Percent inhibition on the growth of the promastigotes of Leishmania donovani at 26.6 uM concentration
Leishmania donovani [27] = assay: Percent inhibition on the growth of the promastigotes of Leishmania donovani at 53 uM concentration
Leishmania donovani [28] = assay: Concentration of compound provoking >99% irreversible after removal of drugs from culture medium inhibition on growth of Leishmania donovani promastigotes multiplication; outline: as §3
Leishmania donovani [29] = assay: Percent inhibition on the biosynthesis of DNA of promastigotes of Leishmania donovani at 26.6 uM concentration; outline: as §1
[30] = Concentration of compound provoking 50% inhibition on growth of Leishmania donovani promastigotes multiplication; settings: read-out: I50; outline: as §2
Leishmania donovani [31] = assay: Percent inhibition on the biosynthesis of proteins of promastigotes of Leishmania donovani at 53 uM concentration; outline: as §1

For `N/C(S)=N/N=C/c1cc2c3ccccc3nc-2c[nH]1`, which inhibition (Leishmania donovani [1]) is on record?
Its inhibition is 99.7%.

And the inhibition (Leishmania donovani [2])?
The inhibition was 34%.

What about the inhibition (Leishmania donovani [3]) of the same molecule?
The inhibition was 96%.

And the inhibition (Leishmania donovani [4])?
Its inhibition is 7%.

And the inhibition (Leishmania donovani [5])?
Its inhibition is 81%.

What about the inhibition (Leishmania donovani [6]) of the same molecule?
Its inhibition is 37%.

What about the inhibition (Leishmania donovani [7]) of the same molecule?
The inhibition was 89%.

What about the IC50 [8] of the same molecule?
The IC50 was 5 µM.

What about the concentration for >99% irreversible growth inhibition (Leishmania donovani [9]) of the same molecule?
Its concentration for >99% irreversible growth inhibition is 40 µM.

And the inhibition (Leishmania donovani [10])?
The inhibition was 90%.

With `COC(=O)c1cc2c(cn1)[nH]c1ccccc12` [BETA-CCM] as the molecule, how does the IC50 [8] read?
The IC50 was > 50 µM.

With `N=C(N)c1ccc(OCCCCCOc2ccc(C(=N)N)cc2)cc1` [PENTAMIDINE] as the molecule, how does the IC50 [8] read?
Its IC50 is 0.56 µM.

What about the concentration for >99% irreversible growth inhibition (Leishmania donovani [9]) of the same molecule?
The concentration for >99% irreversible growth inhibition was 1.1 µM.

For `C/C(=N\N=C(\N)S)c1cc2c3ccccc3nc-2c[nH]1`, which inhibition (Leishmania donovani [11]) is on record?
The inhibition was 0.5%.

And the inhibition (Leishmania donovani [12])?
The inhibition was 98.7%.

And the inhibition (Leishmania donovani [13])?
Its inhibition is 36%.

And the inhibition (Leishmania donovani [14])?
Its inhibition is 52%.

And the inhibition (Leishmania donovani [15])?
The inhibition was 95%.

And the inhibition (Leishmania donovani [16])?
Its inhibition is 25%.

What about the inhibition (Leishmania donovani [17]) of the same molecule?
The inhibition was 36%.

And the inhibition (Leishmania donovani [18])?
The inhibition was 100%.

And the inhibition (Leishmania donovani [19])?
Its inhibition is 68%.

And the inhibition (Leishmania donovani [20])?
Its inhibition is 0%.

And the IC50 [8]?
The IC50 was 2.5 µM.

And the concentration for >99% irreversible growth inhibition (Leishmania donovani [9])?
The concentration for >99% irreversible growth inhibition was 17.5 µM.

What about the inhibition (Leishmania donovani [21]) of the same molecule?
Its inhibition is 99.6%.

For `CCOC(=O)c1cc2cc(/C=N/N=C(/N)S)[nH]cc-2n1`, which IC50 [8] is on record?
The IC50 was > 50 µM.

What about the concentration for >99% irreversible growth inhibition (Leishmania donovani [9]) of the same molecule?
Its concentration for >99% irreversible growth inhibition is > 75 µM.

Which inhibition (Leishmania donovani [22]) does the source give for `N/C(S)=N/N=C/c1ccccn1` here?
Its inhibition is 95%.

And the inhibition (Leishmania donovani [23])?
The inhibition was 50%.

And the inhibition (Leishmania donovani [24])?
The inhibition was 53%.

And the inhibition (Leishmania donovani [25])?
The inhibition was 20%.

What about the inhibition (Leishmania donovani [26]) of the same molecule?
The inhibition was 56%.

And the inhibition (Leishmania donovani [27])?
Its inhibition is 78%.

And the Imax (Leishmania donovani [28])?
The Imax was 67 µM.

And the inhibition (Leishmania donovani [29])?
Its inhibition is 90%.

And the IC50 [30]?
Its IC50 is 29 µM.

What about the inhibition (Leishmania donovani [31]) of the same molecule?
The inhibition was 17%.
